Assay [1] deals with Aurora kinase B (Homo sapiens) (UniProt Q96GD4). Put plainly: Inhibition of Aurora B at 1 uM.
Assay [2] can be described thus: Antiproliferative activity against human MDA231 cells after 72 hrs by MTT assay. The class given is functional, cell-based. The conditions noted are these: MDA-MB-231, 72 h. The gist of the method:
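MTT read-out on MDA-231 cells. 1×10^3 exponentially growing cells seeded and incubated 24, 48 and 72 h. Medium replaced with 1 mg/mL MTT for 3–4 h at 37 °C.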
A general note: Tetrazolium dyes change colour on reduction, which living cells bring about.

In assay [3] the target is Platelet-derived growth factor receptor beta (Homo sapiens) (UniProt P09619). Put plainly: Inhibition of PDGFRbeta at 1 uM.
For assay [4], the target named is T1, Serine/threonine-protein kinase Sgk3 (Homo sapiens) (UniProt Q96BR1).
T1 sequence (whole entry): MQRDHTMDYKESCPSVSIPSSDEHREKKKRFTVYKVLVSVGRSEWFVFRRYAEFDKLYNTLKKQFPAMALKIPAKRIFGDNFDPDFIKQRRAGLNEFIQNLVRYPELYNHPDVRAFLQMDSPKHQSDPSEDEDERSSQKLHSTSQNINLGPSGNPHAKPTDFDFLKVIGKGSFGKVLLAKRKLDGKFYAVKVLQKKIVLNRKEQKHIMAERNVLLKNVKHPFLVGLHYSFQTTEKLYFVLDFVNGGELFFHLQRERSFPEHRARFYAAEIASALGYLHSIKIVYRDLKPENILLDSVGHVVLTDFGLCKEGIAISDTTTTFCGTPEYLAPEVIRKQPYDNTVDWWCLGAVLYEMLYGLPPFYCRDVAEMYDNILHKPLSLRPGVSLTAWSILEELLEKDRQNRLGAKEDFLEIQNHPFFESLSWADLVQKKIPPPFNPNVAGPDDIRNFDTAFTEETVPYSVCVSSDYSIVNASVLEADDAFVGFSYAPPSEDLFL
Put plainly: Inhibition of SGK3 at 1 uM.

For assay [5], the target named is Tyrosine-protein kinase SYK (Homo sapiens) (UniProt P43405). Put plainly: Inhibition of SYK at 1 uM.
The target in assay [6] is Ribosomal protein S6 kinase alpha-4 (Homo sapiens) (UniProt O75676). Put plainly: Inhibition of RPS6KA4 at 1 uM.
For assay [7], the target named is Tyrosine-protein kinase Fyn (Homo sapiens) (UniProt P06241). Put plainly: Inhibition of FYN at 1 uM.
Assay [8] addresses Vascular endothelial growth factor receptor 2 (Homo sapiens) (UniProt P35968). Put plainly: Inhibition of VEGFR2 at 1 uM.
Assay [9] addresses Epidermal growth factor receptor (Homo sapiens) (UniProt P00533). Put plainly: Inhibition of EGFR at 1 uM.
For assay [10], the target named is Tyrosine-protein kinase ABL1 (Homo sapiens) (UniProt P00519). Put plainly: Inhibition of ABL1 at 1 uM.
In assay [11] the target is T2, Serine/threonine-protein kinase PLK4 (Homo sapiens) (UniProt O00444).
T2 sequence (whole entry): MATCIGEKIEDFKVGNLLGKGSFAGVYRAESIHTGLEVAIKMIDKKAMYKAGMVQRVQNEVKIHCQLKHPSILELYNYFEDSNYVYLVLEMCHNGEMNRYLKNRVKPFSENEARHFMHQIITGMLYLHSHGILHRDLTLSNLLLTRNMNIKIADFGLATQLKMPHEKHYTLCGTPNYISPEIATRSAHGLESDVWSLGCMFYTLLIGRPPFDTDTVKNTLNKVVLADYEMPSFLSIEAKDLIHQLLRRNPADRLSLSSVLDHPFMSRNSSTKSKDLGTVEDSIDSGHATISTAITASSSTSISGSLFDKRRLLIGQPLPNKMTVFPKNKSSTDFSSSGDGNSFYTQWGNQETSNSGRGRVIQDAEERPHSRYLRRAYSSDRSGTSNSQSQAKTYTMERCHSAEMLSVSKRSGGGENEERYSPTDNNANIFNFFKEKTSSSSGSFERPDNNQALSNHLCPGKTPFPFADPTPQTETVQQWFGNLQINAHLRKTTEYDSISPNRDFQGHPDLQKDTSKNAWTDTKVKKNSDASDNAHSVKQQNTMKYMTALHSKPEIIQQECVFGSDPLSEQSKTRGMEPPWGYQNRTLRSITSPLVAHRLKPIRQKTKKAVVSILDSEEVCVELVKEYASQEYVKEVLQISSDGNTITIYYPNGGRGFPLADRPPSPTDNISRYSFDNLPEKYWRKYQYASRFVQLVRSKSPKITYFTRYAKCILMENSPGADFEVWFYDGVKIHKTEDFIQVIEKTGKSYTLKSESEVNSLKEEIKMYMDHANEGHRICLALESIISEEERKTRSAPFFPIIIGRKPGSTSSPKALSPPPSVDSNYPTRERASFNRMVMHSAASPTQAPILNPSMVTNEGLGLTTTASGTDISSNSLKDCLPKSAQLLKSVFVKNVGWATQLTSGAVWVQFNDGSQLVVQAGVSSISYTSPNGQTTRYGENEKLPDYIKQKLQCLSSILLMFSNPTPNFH
Put plainly: Inhibition of PLK4 at 1 uM.

Assay [12] concerns the target Cyclin-dependent kinase 1/cyclin B1 (Homo sapiens) (UniProt P06493+P14635). Put plainly: Inhibition of CDK1/cyclin B at 1 uM. The format is protein-complex assay.
The target of assay [13] is T3, Mitogen-activated protein kinase 12 (Homo sapiens) (UniProt P53778).
T3 sequence (whole entry): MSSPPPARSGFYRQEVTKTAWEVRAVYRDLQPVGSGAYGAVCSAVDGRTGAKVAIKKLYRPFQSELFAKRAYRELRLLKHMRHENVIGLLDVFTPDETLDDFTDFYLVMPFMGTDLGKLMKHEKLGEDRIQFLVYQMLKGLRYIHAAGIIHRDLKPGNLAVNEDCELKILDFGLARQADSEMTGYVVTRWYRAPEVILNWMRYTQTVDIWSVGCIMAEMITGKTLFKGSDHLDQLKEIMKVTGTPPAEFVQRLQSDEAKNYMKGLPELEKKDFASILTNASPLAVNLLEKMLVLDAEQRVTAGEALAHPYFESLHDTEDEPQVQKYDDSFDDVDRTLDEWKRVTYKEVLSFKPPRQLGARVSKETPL
Put plainly: Inhibition of p38-gamma at 1 uM.

Assay [14] has as its target Serine/threonine-protein kinase PAK 1 (Homo sapiens) (UniProt Q13153). Put plainly: Inhibition of PAK1 at 1 uM.
In assay [15] the target is BDNF/NT-3 growth factors receptor (Homo sapiens) (UniProt Q16620). Put plainly: Inhibition of TRKB at 1 uM.
Assay [16] deals with Serine/threonine-protein kinase pim-1 (Homo sapiens) (UniProt P11309). Put plainly: Inhibition of PIM1 at 1 uM.
For assay [17], the target named is Receptor tyrosine-protein kinase erbB-2 (Homo sapiens) (UniProt P04626). Put plainly: Inhibition of HER2 at 1 uM.
Assay [18] in a line: Antiinvasive activity in human MDA231 cells at 10 uM after 48 hrs by Matrigel matrix assay. The format is functional, MDA-MB-231. The gist of the method: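 Serum-starved MDA-231 cells (30,000) placed with or without compound (10 μM) in the upper compartment of 8-µm Matrigel-coated Boyden chambers. Lower compartment held DMEM 0.2% BSA with 10% serum. Invasion ran 48 h, then invaded cells were fixed, stained and counted under a 40× objective. DMSO normalized to 0% inhibition. Mean ± SD, five experiments.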

Drawing on ChEMBL document CHEMBL1938284, “Synthesis and biological activity of novel organoselenium derivatives targeting multiple kinases and capable of inhibiting cancer progression to metastases” (Eur J Med Chem, 2012), this text covers inhibition, IC50 and Activity for four molecules.

What is called inhibition is how much of the control response was suppressed. A low value points to a response near the control. Usually IC50 stands for the concentration needed to halve the response being measured.

Chain of Epidermal growth factor receptor (Homo sapiens) (P00533 whole entry): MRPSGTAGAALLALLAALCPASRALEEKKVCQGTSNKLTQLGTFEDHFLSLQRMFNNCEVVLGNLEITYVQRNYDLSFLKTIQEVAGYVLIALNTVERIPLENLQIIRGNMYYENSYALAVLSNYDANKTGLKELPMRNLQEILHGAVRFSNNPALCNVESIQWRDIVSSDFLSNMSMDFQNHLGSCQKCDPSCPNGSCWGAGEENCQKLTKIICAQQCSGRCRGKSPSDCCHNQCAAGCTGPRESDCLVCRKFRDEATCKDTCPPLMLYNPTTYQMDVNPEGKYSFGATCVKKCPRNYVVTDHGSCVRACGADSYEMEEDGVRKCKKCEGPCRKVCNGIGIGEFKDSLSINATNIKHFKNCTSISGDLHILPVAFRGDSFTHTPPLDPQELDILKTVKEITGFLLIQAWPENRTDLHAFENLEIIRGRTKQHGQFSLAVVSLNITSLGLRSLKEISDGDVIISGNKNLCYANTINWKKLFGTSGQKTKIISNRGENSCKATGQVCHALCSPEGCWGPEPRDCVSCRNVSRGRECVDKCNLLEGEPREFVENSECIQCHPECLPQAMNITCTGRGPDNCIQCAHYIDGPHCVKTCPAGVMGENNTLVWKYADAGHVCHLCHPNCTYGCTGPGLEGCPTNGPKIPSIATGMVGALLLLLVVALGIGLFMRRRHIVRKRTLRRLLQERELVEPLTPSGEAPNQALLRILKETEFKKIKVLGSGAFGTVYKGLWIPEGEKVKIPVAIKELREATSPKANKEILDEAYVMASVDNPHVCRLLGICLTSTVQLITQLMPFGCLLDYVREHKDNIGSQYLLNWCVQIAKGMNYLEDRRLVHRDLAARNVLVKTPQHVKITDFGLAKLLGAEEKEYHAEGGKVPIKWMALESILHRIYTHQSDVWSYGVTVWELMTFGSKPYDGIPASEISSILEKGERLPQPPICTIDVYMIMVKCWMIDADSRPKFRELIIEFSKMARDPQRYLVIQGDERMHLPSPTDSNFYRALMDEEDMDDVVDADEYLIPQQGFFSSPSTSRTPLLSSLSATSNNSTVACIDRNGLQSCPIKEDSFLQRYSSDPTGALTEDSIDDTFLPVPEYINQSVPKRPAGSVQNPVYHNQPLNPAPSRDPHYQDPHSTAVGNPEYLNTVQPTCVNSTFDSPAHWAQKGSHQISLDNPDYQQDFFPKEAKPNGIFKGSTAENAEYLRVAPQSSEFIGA
Chain of Aurora kinase B (Homo sapiens) (Q96GD4 whole entry): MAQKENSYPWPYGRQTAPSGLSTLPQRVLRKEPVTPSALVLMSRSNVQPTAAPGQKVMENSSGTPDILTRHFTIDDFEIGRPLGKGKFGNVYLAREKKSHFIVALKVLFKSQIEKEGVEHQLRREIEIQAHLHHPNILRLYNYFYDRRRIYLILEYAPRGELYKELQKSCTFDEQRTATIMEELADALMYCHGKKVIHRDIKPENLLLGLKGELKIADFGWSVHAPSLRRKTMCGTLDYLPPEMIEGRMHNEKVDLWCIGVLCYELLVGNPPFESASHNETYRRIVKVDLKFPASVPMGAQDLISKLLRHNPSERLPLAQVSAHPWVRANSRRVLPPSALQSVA
Chain of Serine/threonine-protein kinase pim-1 (Homo sapiens) (P11309 whole entry, looked up): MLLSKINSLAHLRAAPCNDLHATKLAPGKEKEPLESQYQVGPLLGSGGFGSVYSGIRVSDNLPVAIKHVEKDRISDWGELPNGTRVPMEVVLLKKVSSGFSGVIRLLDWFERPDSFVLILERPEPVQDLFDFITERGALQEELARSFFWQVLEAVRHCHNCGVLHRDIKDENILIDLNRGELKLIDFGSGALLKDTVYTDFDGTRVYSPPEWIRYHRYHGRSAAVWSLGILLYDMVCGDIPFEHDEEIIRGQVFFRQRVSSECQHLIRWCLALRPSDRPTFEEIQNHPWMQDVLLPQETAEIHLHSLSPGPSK
Chain of Tyrosine-protein kinase ABL1 (Homo sapiens) (P00519 whole entry): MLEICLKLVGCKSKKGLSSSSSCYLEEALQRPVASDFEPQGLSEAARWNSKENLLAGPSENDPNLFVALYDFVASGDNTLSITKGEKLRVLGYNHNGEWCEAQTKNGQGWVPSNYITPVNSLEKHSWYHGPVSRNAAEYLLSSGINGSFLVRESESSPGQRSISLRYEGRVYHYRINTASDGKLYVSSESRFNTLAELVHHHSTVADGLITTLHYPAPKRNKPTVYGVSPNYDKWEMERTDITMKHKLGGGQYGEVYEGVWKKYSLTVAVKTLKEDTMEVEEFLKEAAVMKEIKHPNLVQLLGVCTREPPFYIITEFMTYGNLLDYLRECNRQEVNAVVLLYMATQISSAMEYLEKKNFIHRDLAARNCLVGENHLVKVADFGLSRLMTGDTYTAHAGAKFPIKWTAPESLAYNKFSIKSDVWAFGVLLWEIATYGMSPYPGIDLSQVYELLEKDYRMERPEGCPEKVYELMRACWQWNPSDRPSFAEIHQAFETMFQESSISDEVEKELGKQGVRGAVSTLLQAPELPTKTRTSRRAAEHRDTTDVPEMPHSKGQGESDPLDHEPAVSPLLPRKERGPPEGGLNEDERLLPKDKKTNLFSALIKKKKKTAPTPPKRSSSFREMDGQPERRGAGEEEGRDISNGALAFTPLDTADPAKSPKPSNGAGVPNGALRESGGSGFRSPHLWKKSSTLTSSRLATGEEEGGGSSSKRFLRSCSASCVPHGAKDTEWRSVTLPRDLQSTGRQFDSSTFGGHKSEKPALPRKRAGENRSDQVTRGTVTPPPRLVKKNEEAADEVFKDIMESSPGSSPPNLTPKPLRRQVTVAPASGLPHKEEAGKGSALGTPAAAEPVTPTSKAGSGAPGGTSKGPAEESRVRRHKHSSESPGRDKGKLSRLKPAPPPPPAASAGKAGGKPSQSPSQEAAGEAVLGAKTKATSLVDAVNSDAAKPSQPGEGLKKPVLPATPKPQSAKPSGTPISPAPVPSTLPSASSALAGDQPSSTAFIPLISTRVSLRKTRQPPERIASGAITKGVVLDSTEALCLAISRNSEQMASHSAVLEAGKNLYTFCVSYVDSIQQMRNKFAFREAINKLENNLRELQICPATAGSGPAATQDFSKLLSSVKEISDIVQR
Chain of Tyrosine-protein kinase Fyn (Homo sapiens) (P06241 2-537 limits assumed): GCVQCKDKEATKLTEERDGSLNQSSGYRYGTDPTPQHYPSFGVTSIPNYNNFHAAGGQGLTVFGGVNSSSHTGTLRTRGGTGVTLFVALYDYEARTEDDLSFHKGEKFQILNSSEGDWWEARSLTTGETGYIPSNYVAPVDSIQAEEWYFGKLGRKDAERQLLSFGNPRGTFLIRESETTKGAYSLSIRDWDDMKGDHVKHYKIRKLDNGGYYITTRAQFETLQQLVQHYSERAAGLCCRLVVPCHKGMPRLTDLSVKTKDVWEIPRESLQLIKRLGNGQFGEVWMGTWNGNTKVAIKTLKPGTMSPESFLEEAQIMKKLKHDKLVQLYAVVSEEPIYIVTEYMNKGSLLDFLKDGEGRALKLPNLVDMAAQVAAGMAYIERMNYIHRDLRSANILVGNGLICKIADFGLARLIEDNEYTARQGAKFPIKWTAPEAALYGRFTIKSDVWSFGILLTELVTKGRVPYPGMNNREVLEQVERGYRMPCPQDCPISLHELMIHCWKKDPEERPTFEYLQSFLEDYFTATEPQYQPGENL
Chain of BDNF/NT-3 growth factors receptor (Homo sapiens) (Q16620 32-822 limits assumed): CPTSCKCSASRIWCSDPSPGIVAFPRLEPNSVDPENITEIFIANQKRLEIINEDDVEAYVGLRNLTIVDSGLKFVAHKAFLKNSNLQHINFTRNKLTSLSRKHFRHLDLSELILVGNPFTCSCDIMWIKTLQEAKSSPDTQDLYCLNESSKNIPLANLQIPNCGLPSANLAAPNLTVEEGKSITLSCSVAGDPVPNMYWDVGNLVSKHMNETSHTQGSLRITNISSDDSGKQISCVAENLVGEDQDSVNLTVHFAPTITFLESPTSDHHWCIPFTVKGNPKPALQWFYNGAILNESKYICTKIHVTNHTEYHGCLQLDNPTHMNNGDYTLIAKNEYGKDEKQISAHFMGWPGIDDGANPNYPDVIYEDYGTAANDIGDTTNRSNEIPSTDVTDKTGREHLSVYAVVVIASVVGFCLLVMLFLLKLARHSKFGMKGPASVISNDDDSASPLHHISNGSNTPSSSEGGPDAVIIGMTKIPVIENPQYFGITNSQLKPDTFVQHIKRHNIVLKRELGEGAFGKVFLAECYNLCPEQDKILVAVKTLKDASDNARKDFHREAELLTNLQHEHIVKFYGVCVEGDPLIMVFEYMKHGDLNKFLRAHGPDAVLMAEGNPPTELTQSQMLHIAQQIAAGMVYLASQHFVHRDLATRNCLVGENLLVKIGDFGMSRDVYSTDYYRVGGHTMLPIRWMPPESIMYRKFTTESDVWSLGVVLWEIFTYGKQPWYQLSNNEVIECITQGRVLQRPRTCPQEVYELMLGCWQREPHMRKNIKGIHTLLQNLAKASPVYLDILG
Chain of Serine/threonine-protein kinase PAK 1 (Homo sapiens) (Q13153 whole entry): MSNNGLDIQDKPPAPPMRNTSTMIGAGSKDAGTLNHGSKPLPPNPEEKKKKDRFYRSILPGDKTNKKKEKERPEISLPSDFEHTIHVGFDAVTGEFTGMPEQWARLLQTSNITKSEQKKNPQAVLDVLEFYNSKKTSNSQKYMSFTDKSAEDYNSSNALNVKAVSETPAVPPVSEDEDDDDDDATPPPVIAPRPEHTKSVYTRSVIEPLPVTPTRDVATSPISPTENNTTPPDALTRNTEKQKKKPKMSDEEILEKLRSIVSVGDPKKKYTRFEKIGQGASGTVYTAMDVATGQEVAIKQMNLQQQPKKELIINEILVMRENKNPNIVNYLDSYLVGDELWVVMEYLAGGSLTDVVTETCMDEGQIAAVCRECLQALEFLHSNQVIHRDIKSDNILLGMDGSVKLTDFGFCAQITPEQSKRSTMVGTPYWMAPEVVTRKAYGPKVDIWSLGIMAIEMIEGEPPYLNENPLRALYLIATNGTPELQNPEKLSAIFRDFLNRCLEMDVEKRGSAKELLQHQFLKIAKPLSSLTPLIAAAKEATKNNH

For `O=c1c2ccccc2[se]n1-c1ccccc1` [EBSELEN], the inhibition in assay [1], in assay [3], in [4], in assay [5], in assay [6] and in assay [7] was 0% throughout. Further, the inhibition in assay [8], in assay [9], in assay [10], in [11], in assay [12] and in assay [13] was 0% in each case. The inhibition in assay [14], in assay [15], in assay [16] and in assay [17] was 0% throughout. This molecule came in with an IC50 in assay [2] of 42.3 µM.
On to `CC(=O)OC[C@H]1O[C@@H](NC(=O)CCCn2[se]c3ccccc3c2=O)[C@H](OC(C)=O)[C@@H](OC(C)=O)[C@@H]1OC(C)=O`, for which the inhibition in assay [1], in assay [3], in assay [4], in assay [5], in assay [6] and in assay [7] was 0% in each case. Further, the inhibition in [8], in [9], in assay [10], in assay [11], in assay [12] and in assay [13] was 0% throughout. Further, the inhibition in [14], in assay [15], in assay [16] and in [17] was 0% throughout. Moreover, half-maximal inhibition in assay [2] (IC50) was put at 18.9 µM. For the same molecule, the Activity in assay [18] is listed as 50%.
`CC(=O)OC[C@H]1O[C@@H](O[C@H]2[C@H](OC(C)=O)[C@@H](OC(C)=O)[C@H](n3[se]c4ccccc4c3=O)O[C@@H]2COC(C)=O)[C@H](OC(C)=O)[C@@H](OC(C)=O)[C@H]1OC(C)=O`: the inhibition in assay [1], in [3], in assay [4], in assay [5], in [6] and in [7] was 0% throughout. Moreover, the inhibition in assay [8], in assay [9], in assay [10], in assay [11], in assay [12] and in assay [13] was 0% in each case. The inhibition in assay [14], in assay [15], in assay [16] and in assay [17] was 0% in each case. This molecule also gave an Activity in assay [18] of 50%.
With `O=C(CCCn1[se]c2ccccc2c1=O)N[C@@H]1O[C@H](CO)[C@@H](O)[C@H](O)[C@H]1O`, the inhibition in assay [1], in assay [3], in [4], in [5], in assay [6] and in assay [7] was 0% each time. Further, the inhibition in [8], in assay [9], in [10], in assay [11], in [12] and in [13] was 0% throughout. Also, the inhibition in assay [14], in assay [15], in assay [16] and in assay [17] was 0% each time. In assay [2], the IC50 stood at 20.4 µM. The same molecule registered an Activity in assay [18] of 50%.
